Test results from ChEMBL document CHEMBL1141911, “Discovery and SAR studies of a novel series of noncovalent cathepsin S inhibitors” (Bioorg Med Chem Lett, 2005).

Target: Cathepsin S (Homo sapiens, UniProt P25774)
Assay: Inhibitory concentration against cathepsin S

Cathepsin S, sequence (P25774 whole entry): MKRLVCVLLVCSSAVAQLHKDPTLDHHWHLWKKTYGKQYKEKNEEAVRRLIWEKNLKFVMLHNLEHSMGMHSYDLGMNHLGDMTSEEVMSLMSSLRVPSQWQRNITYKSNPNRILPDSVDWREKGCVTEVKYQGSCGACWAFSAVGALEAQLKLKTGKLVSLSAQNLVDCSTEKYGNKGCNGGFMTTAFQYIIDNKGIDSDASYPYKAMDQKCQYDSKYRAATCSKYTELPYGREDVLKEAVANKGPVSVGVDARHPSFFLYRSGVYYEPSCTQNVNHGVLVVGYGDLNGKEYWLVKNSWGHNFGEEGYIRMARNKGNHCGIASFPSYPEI

SMILES	IC50 [nM]
CC(=O)N1CCc2c(c(-c3ccc(C(F)(F)F)cc3)nn2CC(O)CN2CCC(n3c(=O)n(C)c4ccccc43)CC2)C1 (stereo unspecified)	110
CCCCn1c(=O)n(C2CCN(CC(O)Cn3nc(-c4ccc(Cl)c(C)c4)c4c3CCN(C(C)=O)C4)CC2)c2ccccc21 (stereo unspecified)	140
CC(=O)N1CCc2c(c(-c3ccc(C(F)(F)F)cc3)nn2C[C@@H](O)CN2CCC(n3c(O)nc4ccc(Cl)cc43)CC2)C1	200
CC(=O)N1CCc2c(c(-c3ccc(C(F)(F)F)cc3)nn2CC(O)CN2CCC(n3c(=O)[nH]c4ccccc43)CC2)C1 (stereo unspecified)	100
CC(=O)N1CCc2c(c(-c3ccc(Cl)c(C)c3)nn2CC(O)CN2CCC(n3c(=O)[nH]c4ccccc43)CC2)C1 (stereo unspecified)	130
Cn1c(=O)n(C2CCN(CCCn3nc(-c4ccc(Cl)c(Cl)c4)c4c3CCN(S(C)(=O)=O)C4)CC2)c2ccccc21	50
CC(=O)N1CCc2c(c(-c3ccc(Cl)cc3)nn2CC(O)CN2CCN(C(c3ccc(F)cc3)c3ccc(F)cc3)CC2)C1 (stereo unspecified)	1000
CS(=O)(=O)N1CCc2c(c(-c3ccc(Br)cc3)nn2CC(O)CN2CCC(n3c(=O)[nH]c4ccc(Cl)cc43)CC2)C1 (stereo unspecified)	50
CS(=O)(=O)N1CCc2c(c(-c3ccc(Br)cc3)nn2CCCN2CCC(n3c(=O)[nH]c4ccccc43)CC2)C1	50
CC(=O)N1CCc2c(c(-c3ccc(Cl)c(C)c3)nn2C[C@H](O)CN2CCC(n3c(=O)[nH]c4ccc(Cl)cc43)CC2)C1	350
COc1ccc2c(c1)[nH]c(=O)n2C1CCN(CC(O)Cn2nc(-c3ccc(Br)cc3)c3c2CCN(C(C)=O)C3)CC1 (stereo unspecified)	140
CC(=O)N1CCc2c(c(-c3ccc(Cl)c(C)c3)nn2CC(O)CN2CCC(n3c(=O)n(C(C)C)c4ccccc43)CC2)C1 (stereo unspecified)	100
Cn1c(=O)n(C2CCN(CCCn3nc(-c4ccc(Br)cc4)c4c3CCN(S(C)(=O)=O)C4)CC2)c2ccccc21	140
CC(=O)N1CCc2c(c(-c3ccc(Br)cc3)nn2CC(O)CN2CCC(n3c(=O)[nH]c4cc(Cl)c(Cl)cc43)CC2)C1 (stereo unspecified)	110
CS(=O)(=O)N1CCc2c(c(-c3ccc(C(F)(F)F)cc3)nn2CC(O)CN2CCC(n3c(=O)[nH]c4ccccc43)CC2)C1 (stereo unspecified)	50
Cc1cc(-c2nn(CC(O)CN3CCC(n4c(=O)[nH]c5ccccc54)CC3)c3c2CN(S(C)(=O)=O)CC3)ccc1Cl (stereo unspecified)	60
CC(=O)N1CCc2c(c(-c3ccc(Cl)cc3)nn2CC(O)CN2CCC(n3c(=O)[nH]c4ccccc43)CC2)C1 (stereo unspecified)	460
CS(=O)(=O)N1CCc2c(c(-c3ccc(C(F)(F)F)cc3)nn2CCCN2CCC(n3c(=O)[nH]c4ccccc43)CC2)C1	50
Cn1c(=O)n(C2CCN(CCCn3nc(-c4ccc(C(F)(F)F)cc4)c4c3CCN(S(C)(=O)=O)C4)CC2)c2cc(Cl)ccc21	100
CC(=O)N1CCc2c(c(-c3ccc(I)cc3)nn2CC(O)CN2CCC(n3c(=O)[nH]c4ccc(F)cc43)CC2)C1 (stereo unspecified)	230
CC(=O)N1CCc2c(c(-c3ccc(Br)cc3)nn2CC(O)CN2CCC(n3c(=O)[nH]c4cccc(C)c43)CC2)C1 (stereo unspecified)	210
CC(=O)N1CCc2c(c(-c3ccc(Cl)c(C)c3)nn2CC(O)CN2CCC(n3c(=O)n(C)c4ccccc43)CC2)C1 (stereo unspecified)	500
CS(=O)(=O)N1CCc2c(c(-c3ccc(C(F)(F)F)cc3)nn2CC(O)CN2CCC(n3c(=O)[nH]c4ccc(Cl)cc43)CC2)C1 (stereo unspecified)	60
CC(=O)N1CCc2c(c(-c3ccc(Cl)c(C)c3)nn2CC(O)CN2CCC(n3c(=O)[nH]c4cc(C)ccc43)CC2)C1 (stereo unspecified)	100
CCn1c(=O)n(C2CCN(CC(O)Cn3nc(-c4ccc(Cl)c(C)c4)c4c3CCN(C(C)=O)C4)CC2)c2ccccc21 (stereo unspecified)	310
Cn1c(=O)n(C2CCN(CC(O)Cn3nc(-c4ccc(C(F)(F)F)cc4)c4c3CCN(S(C)(=O)=O)C4)CC2)c2cc(Cl)ccc21 (stereo unspecified)	80
CC(=O)N1CCc2c(c(-c3ccc(I)cc3)nn2CC(O)CN2CCC(n3c(=O)[nH]c4ccccc43)CC2)C1 (stereo unspecified)	120
CC(=O)N1CCc2c(c(-c3ccc(C(F)(F)F)cc3)nn2C[C@H](O)CN2CCC(n3c(O)nc4ccc(Cl)cc43)CC2)C1	180
CC(=O)N1CCc2c(c(-c3ccc(Br)cc3)nn2CC(O)CN2CCC(n3c(=O)[nH]c4ccccc43)CC2)C1 (stereo unspecified)	80
Cn1c(=O)n(C2CCN(CCCn3nc(-c4ccc(Cl)c(Cl)c4)c4c3CCN(S(C)(=O)=O)C4)CC2)c2cc(Cl)ccc21	150

System: JY
Assay: Inhibitory concentration against Ii degradation in human JY cells
Format: functional, cell-based
In short: (§1)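 Inhibition of invariant chain (Ii) cleavage was measured in human JY cells, an antigen-presenting line. IC50 values are the mean of at least 3 runs.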

SMILES	IC50 [nM]
N#Cc1ccccc1N1CCN(CC(Cn2nc(-c3ccc(I)cc3)c3c2CCN(C(N)=O)C3)OC(N)=O)CC1 (stereo unspecified)	880
CC(=O)N1CCc2c(c(-c3ccc(I)cc3)nn2CC(O)CN2CCN(c3ccccc3C#N)CC2)C1 (stereo unspecified)	3900
N#Cc1ccccc1N1CCN(CC(O)Cn2nc(-c3ccc(I)cc3)c3c2CCN(C(N)=O)C3)CC1 (stereo unspecified)	1300

System: JY
Assay: Inhibitory concentration against Ii degradation in human JY cells (range IC50 = 0.6-0.8 uM)
Format: functional, cell-based
In short: as §1

SMILES	IC50 [nM]
Cn1c(=O)n(C2CCN(CCCn3nc(-c4ccc(C(F)(F)F)cc4)c4c3CCN(S(C)(=O)=O)C4)CC2)c2cc(Cl)ccc21	800

Target: not listed separately
Assay: Binding affinity against alpha-1A adrenergic receptor

SMILES	Ki [nM]
N#Cc1ccccc1N1CCN(CC(Cn2nc(-c3ccc(I)cc3)c3c2CCN(C(N)=O)C3)OC(N)=O)CC1 (stereo unspecified)	12
N#Cc1ccccc1N1CCN(CC(O)Cn2nc(-c3ccc(I)cc3)c3c2CCN(C(N)=O)C3)CC1 (stereo unspecified)	36
